According to ChEMBL document CHEMBL1938286, “A concise synthesis of viscolin, and its anti-inflammatory effects through the suppression of iNOS, COX-2, ERK phosphorylation and proinflammatory cytokines expressions” (Eur J Med Chem, 2012):
In brackets after ≈: the same amount, converted by molar mass. Activity calls are given as the source filed them. The rule behind the calls is not given here.

Columns and labels:
[1] = Antioxidant activity in human neutrophils assessed as inhibition of fMLP/CB-induced superoxide anion generation; assay type: functional, cell-based; settings: Neutrophil
[2] = Antiinflammatory activity in human neutrophils assessed as inhibition of fMLP/CB-induced elastase release; assay type: functional, cell-based; settings: Neutrophil
RAW264.7 [3] = experiment: Cytotoxicity against mouse RAW264.7 cells after 24 hrs by MTT assay; assay type: cell-based; settings: raw264.7, 24 h
Method in brief: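 RAW 264.7 cells (2 × 10⁵, DMEM + 10% FBS, grown 1 day to near confluence) exposed to test agent with 100 ng/mL LPS for 24 h. After two DPBS washes, 0.5 mg/mL MTT was added for 2 h at 37 °C. Formazan was dissolved in DMSO for 30 min and absorbance read at 570 nm.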

RAW264.7 [4] = experiment: Antiinflammatory activity in mouse RAW264.7 cells assessed as inhibition of LPS-induced NO production administered 1 hr before LPS challenge measured after 24 hrs by Griess method; assay type: functional, cell-based
RAW264.7 [5] = experiment: Antiinflammatory activity in mouse RAW264.7 cells assessed as inhibition of LPS-induced NO production at 5 uM administered 1 hr before LPS challenge measured after 24 hrs by Griess method; assay type: functional, cell-based
Mus musculus [6] = experiment: Antiinflammatory activity in ICR mouse assessed as decrease in carrageenan-induced MDA level at 8 mg/kg, ip measured after 5 hrs; assay type: functional, organism-based; set-up: dose 8 mg/kg
Method in brief: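 Male ICR mice (n = 6 per group) were dosed 30 min before intraplantar carrageenan. MDA in the edematous paw tissue was determined at the 5th hr after carrageenan.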

Mus musculus [7] = experiment: Antiinflammatory activity in ICR mouse assessed as decrease in carrageenan-induced serum NO level at 8 mg/kg, ip measured after 5 hrs; assay type: functional, organism-based; set-up: dose 8 mg/kg
Method in brief: (§1)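 Male ICR mice (18–25 g, n = 6 per group). Carrageenan was injected intraplantar into the paw, with drug given 30 min beforehand. Serum was collected at the 5th hr. Nitrite was measured colorimetrically by Griess reaction, and TNF-α by commercial ELISA. Data are mean ± SEM.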

Mus musculus [8] = experiment: Antiinflammatory activity in ICR mouse assessed as decrease in carrageenan-induced serum TNFalpha level at 8 mg/kg, ip measured after 5 hrs; assay type: functional, organism-based; set-up: dose 8 mg/kg; method in brief: as §1
Mus musculus [9] = experiment: Antiinflammatory activity in ICR mouse assessed as decrease in carrageenan-induced serum TNFalpha level at 2 mg/kg, ip; assay type: functional, organism-based; set-up: dose 2 mg/kg; method in brief: as §1
Mus musculus [10] = experiment: Antiinflammatory activity in ICR mouse assessed as decrease in carrageenan-induced serum TNFalpha level at 4 mg/kg, ip; assay type: functional, organism-based; set-up: dose 4 mg/kg; method in brief: as §1
Mus musculus [11] = experiment: Antiinflammatory activity in ICR mouse assessed as decrease in carrageenan-induced serum TNFalpha level at 8 mg/kg, ip; assay type: functional, organism-based; set-up: dose 8 mg/kg; method in brief: as §1
Mus musculus [12] = experiment: Antioxidant activity in carrageenan-stimulated ICR mouse assessed as increase in CAT activity at 2 mg/kg, ip measured after 5 hrs; assay type: functional; settings: route intraperitoneal
Method in brief: (§2)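 Male ICR mice (n = 6 per group) received the drug 30 min before intraplantar carrageenan, and paw tissue was taken at the 5th hr. Total SOD was measured by inhibition of cytochrome c reduction, CAT by Aebi's method, and cytosolic GPx by Paglia–Valentine. Activities are in U/mg protein, given as mean ± SEM.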

Mus musculus [13] = experiment: Antioxidant activity in carrageenan-stimulated ICR mouse assessed as increase in CAT activity at 4 mg/kg, ip measured after 5 hrs; assay type: functional; settings: route intraperitoneal; method in brief: as §2
Mus musculus [14] = experiment: Antioxidant activity in carrageenan-stimulated ICR mouse assessed as increase in CAT activity at 8 mg/kg, ip measured after 5 hrs; assay type: functional; settings: route intraperitoneal; method in brief: as §2
Mus musculus [15] = experiment: Antioxidant activity in carrageenan-stimulated ICR mouse assessed as increase in SOD activity at 2 mg/kg, ip measured after 5 hrs; assay type: functional; settings: route intraperitoneal; method in brief: as §2
Mus musculus [16] = experiment: Antioxidant activity in carrageenan-stimulated ICR mouse assessed as increase in SOD activity at 4 mg/kg, ip measured after 5 hrs; assay type: functional; settings: route intraperitoneal; method in brief: as §2
RAW264.7 [17] = experiment: Antiinflammatory activity in mouse RAW264.7 cells assessed as inhibition of LPS-induced NO production at 10 uM administered 1 hr before LPS challenge measured after 24 hrs by Griess method; assay type: functional, cell-based
RAW264.7 [18] = experiment: Antiinflammatory activity in mouse RAW264.7 cells assessed as inhibition of LPS-induced NO production at 20 uM administered 1 hr before LPS challenge measured after 24 hrs by Griess method; assay type: functional, cell-based
RAW264.7 [19] = experiment: Antiinflammatory activity in LPS-stimulated mouse RAW264.7 cells assessed as inhibition of COX-2 protein expression after 24 hrs by Western blot analysis; assay type: functional, cell-based
RAW264.7 [20] = experiment: Antiinflammatory activity in LPS-stimulated mouse RAW264.7 cells assessed as inhibition of iNOS protein expression after 24 hrs by Western blot analysis; assay type: functional, cell-based
RAW264.7 [21] = experiment: Down regulation of COX-2 protein expression in LPS-stimulated mouse RAW264.7 cells at 20 uM after 24 hrs by Western blot analysis; assay type: functional
Method in brief: (§3)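 RAW 264.7 cells were pretreated with test agent for 1 h, then stimulated with 100 ng/mL LPS for 24 h. Lysates were made in RIPA buffer and 30 µg protein resolved by SDS-PAGE, blotted to PVDF and blocked with 1% BSA. Primary antibody ran overnight at 4 °C, HRP secondary 1 h at 37 °C. Detection was by ECL, with band intensity expressed relative to control.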

RAW264.7 [22] = experiment: Down regulation of iNOS protein expression in LPS-stimulated mouse RAW264.7 cells at 20 uM after 24 hrs by Western blot analysis; assay type: functional; method in brief: as §3
[23] = target: Mitogen-activated protein kinase 1 and 3 (ERK2 and ERK1) (Mus musculus) (UniProt P63085+Q63844); experiment: Inhibition of Erk1/2 phosphorylation in LPS-stimulated mouse RAW264.7 cells at 5 to 20 uM after 30 mins by Western blot analysis; assay type: cell-based
Method in brief: (§4)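 RAW 264.7 cells were pretreated with test agent, then stimulated with LPS for 30 min. Phospho-ERK, phospho-JNK and phospho-p38 were assessed by Western blot: RIPA lysates, 30 µg protein, SDS-PAGE, PVDF, primary antibody overnight at 4 °C, HRP secondary and ECL detection.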

[24] = target: MAP kinase p38 (Mus musculus) (UniProt P47811+O08911+Q9WUI1+Q9Z1B7); experiment: Inhibition of p38 phosphorylation in LPS-stimulated mouse RAW264.7 cells at 5 to 20 uM after 30 mins by Western blot analysis; assay type: cell-based; method in brief: as §4
RAW264.7 [25] = experiment: Inhibition of JNK phosphorylation in LPS-stimulated mouse RAW264.7 cells at 5 to 20 uM after 30 mins by Western blot analysis; assay type: cell-based; method in brief: as §4

Chain of Mitogen-activated protein kinase 1 and 3 (ERK2 and ERK1) (Mus musculus) (P63085 whole entry, looked up): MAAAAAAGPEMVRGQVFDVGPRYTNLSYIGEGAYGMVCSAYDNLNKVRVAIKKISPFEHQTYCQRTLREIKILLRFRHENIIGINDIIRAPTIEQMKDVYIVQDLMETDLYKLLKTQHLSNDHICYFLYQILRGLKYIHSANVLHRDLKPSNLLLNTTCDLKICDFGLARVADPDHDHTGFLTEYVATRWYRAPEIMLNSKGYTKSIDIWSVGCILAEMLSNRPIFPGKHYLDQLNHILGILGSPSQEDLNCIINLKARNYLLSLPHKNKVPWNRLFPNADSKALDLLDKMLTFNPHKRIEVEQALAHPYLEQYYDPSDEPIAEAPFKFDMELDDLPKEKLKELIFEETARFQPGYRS
Chain of Mitogen-activated protein kinase 1 and 3 (ERK2 and ERK1) (Mus musculus) (Q63844 whole entry, looked up): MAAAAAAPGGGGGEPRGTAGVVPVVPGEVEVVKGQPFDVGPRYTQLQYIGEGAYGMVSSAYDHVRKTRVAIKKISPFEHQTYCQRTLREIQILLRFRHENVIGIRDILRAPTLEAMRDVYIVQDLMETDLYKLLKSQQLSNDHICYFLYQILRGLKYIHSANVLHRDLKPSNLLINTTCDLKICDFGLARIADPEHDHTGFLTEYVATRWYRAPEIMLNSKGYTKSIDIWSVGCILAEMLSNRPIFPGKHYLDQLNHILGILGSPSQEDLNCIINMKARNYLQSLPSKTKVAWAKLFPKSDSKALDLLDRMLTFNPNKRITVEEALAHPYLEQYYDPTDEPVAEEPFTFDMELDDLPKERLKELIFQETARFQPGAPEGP

Compound: COc1cc(CCCc2c(OC)cc(O)c(OC)c2OC)ccc1O [VISCOLIN]
- IC50 [1]: 0.58 µg/mL (≈ 1.66 µM)
- IC50 [2]: 4.93 µg/mL (≈ 14.2 µM)
- Activity (RAW264.7 [3]): Non-toxic
- Activity (RAW264.7 [4]): Dose-dependent effect
- IC50 (RAW264.7 [4]): 17.8 µM
- Activity (RAW264.7 [5]): Active
- Activity (Mus musculus [6]): Active
- Activity (Mus musculus [7]): Active
- Activity (Mus musculus [8]): Active
- Activity (Mus musculus [9]): Active
- Activity (Mus musculus [10]): Active
- Activity (Mus musculus [11]): Active
- Activity (Mus musculus [12]): 3.92 U/mg
- Activity (Mus musculus [13]): 4.28 U/mg
- Activity (Mus musculus [14]): 4.98 U/mg
- Activity (Mus musculus [15]): 2.45 U/mg
- Activity (Mus musculus [16]): 3.46 U/mg
- Activity (RAW264.7 [17]): Active
- Activity (RAW264.7 [18]): Active
- Activity (RAW264.7 [19]): Dose-dependent effect
- Activity (RAW264.7 [20]): Dose-dependent effect
- Activity (RAW264.7 [21]): 70.6%
- Activity (RAW264.7 [22]): 83.8%
- inhibition [23]: Active
- inhibition [24]: inactive
- inhibition (RAW264.7 [25]): inactive
